Assay [1] deals with Rattus norvegicus. Description: Antidiuretic activity in iv dosed rat. The class given is functional, Urine. The procedure, abridged: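 Rats under ethanol anesthesia, analogue given intravenously; antidiuretic response measured by previously described method.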
The subject of assay [2] is Rattus norvegicus. Description: Vasopressor activity in iv dosed phenoxybenzamine treated rat. The class given is functional. The procedure, abridged: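 Rats pretreated with phenoxybenzamine, under urethane anesthesia, analogue given intravenously; vasopressor (blood pressure) response measured, antagonism expressed as pA2 by Schild method, pA2 calculated per assay group and reported as mean ± SE with number of assays.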

In assay [3] the test system is Rattus norvegicus. Description: Antivasopressor activity in iv dosed phenoxybenzamine treated rat assessed as inhibition of arginine-vasopressin-induced effect. Conditions: read-out: pA2 (converted). The format is functional, organism-based. The procedure, abridged: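 Rats pretreated with phenoxybenzamine and anaesthetised with urethane; pressor response to arginine-vasopressin recorded with and without intravenous analogue. pA2 derived by the Schild method, one pA2 calculated per assay group, reported as mean ± SE across groups, number of assays stated.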

*1 amine or outer side, *2 acyl side, *3 side chain or, on linkers, in order; H or OH if unused. Where a SMILES comes first, the peptide text is derived from it. Bridges are numbered along the chain shown (N, C = ends). X1 = CC(C)(CC(=O)[*:1])S[*:2]

In the case of `COc1ccc(C[C@@H]2NC(=O)[C@@H](N)CSSC[C@@H](C(=O)N3CCC[C@H]3C(=O)N[C@@H](CCCNC(=N)N)C(=O)NCC(N)=O)NC(=O)[C@H](CC(N)=O)NC(=O)[C@H](CCC(N)=O)NC(=O)[C@H](Cc3ccccc3)NC2=O)cc1`, the Activity was determined as 386 U/mg in assay [1] and 9.7 U/mg in assay [2].

Turning to `COc1ccc(C[C@@H]2NC(=O)[C@@H](N)CSSC[C@@H](C(=O)N3CCC[C@H]3C(=O)N[C@@H](CCCCN)C(=O)NCC(N)=O)NC(=O)[C@H](CC(N)=O)NC(=O)[C@H](CCC(N)=O)NC(=O)[C@H](Cc3ccccc3)NC2=O)cc1`, the Activity in assay [1] amounted to 79 U/mg; in assay [2] it was 2.4 U/mg.

In assay [1], `CC[C@H](C)[C@@H]1NC(=O)[C@H](Cc2ccc(OC)cc2)NC(=O)[C@@H](N)CSSC[C@@H](C(=O)N2CCC[C@H]2C(=O)N[C@@H](CC(C)C)C(=O)NCC(N)=O)NC(=O)[C@H](CC(N)=O)NC(=O)[C@H](CCC(N)=O)NC1=O` gave an Activity of 0.01 U/mg.

For the compound `COc1ccc(C[C@@H]2NC(=O)CC(C)(C)SSC[C@@H](C(=O)N3CCC[C@H]3C(=O)N[C@@H](CCCN=C(N)N)C(=O)NCC(N)=O)NC(=O)[C@H](CC(N)=O)NC(=O)[C@H](CCC(N)=O)NC(=O)[C@H](Cc3ccccc3)NC2=O)cc1` (Y(Me)FQNCPRG-NH2; linker N-5 via X1), the Kb in assay [3] was 11 nM. Also, the Activity in assay [1] is on record as 3.5 U/mg.

Turning to `CC1(C)CC(=O)N[C@@H](Cc2ccc(O)cc2)C(=O)N[C@@H](Cc2ccccc2)C(=O)N[C@@H](CCC(N)=O)C(=O)N[C@@H](CC(N)=O)C(=O)N[C@H](C(=O)N2CCC[C@H]2C(=O)N[C@@H](CCCNC(=N)N)C(=O)NCC(N)=O)CSS1` (YFQNCPRG-NH2; linker N-5 via X1), the Activity in assay [1] worked out at 42 U/mg.

`CC[C@H](C)[C@@H]1NC(=O)[C@H](Cc2ccc(O)cc2)NC(=O)CCSSC[C@@H](C(=O)N2CCC[C@H]2C(=O)N[C@@H](CC(C)C)C(=O)NCC(N)=O)NC(=O)[C@H](CC(N)=O)NC(=O)[C@H](CCC(N)=O)NC1=O` [DEMOXYTOCIN]: the Activity in assay [1] turned out to be 19 U/mg; in assay [2], 1.44 U/mg.

`N=C(N)NCCC[C@@H](NC(=O)[C@@H]1CCCN1C(=O)[C@@H]1CSSCCC(=O)N[C@@H](Cc2ccc(O)cc2)C(=O)N[C@@H](Cc2ccccc2)C(=O)N[C@@H](CCC(N)=O)C(=O)N[C@@H](CC(N)=O)C(=O)N1)C(=O)NCC(N)=O` [DESMOPRESSIN]: the Activity in assay [2] turned out to be 346 U/mg.

Regarding `NCCCC[C@H](NC(=O)[C@@H]1CCCN1C(=O)[C@@H]1CSSC[C@H](N)C(=O)N[C@@H](Cc2ccc(O)cc2)C(=O)N[C@@H](Cc2ccccc2)C(=O)N[C@@H](CCC(N)=O)C(=O)N[C@@H](CC(N)=O)C(=O)N1)C(=O)NCC(N)=O` [LYPRESSIN], the results for the Activity in assay [1] and in assay [2] were 212 U/mg and 285 U/mg, respectively.

With `CC[C@H](C)[C@@H]1NC(=O)[C@H](Cc2ccc(O)cc2)NC(=O)[C@@H](N)CSSC[C@@H](C(=O)N2CCC[C@H]2C(=O)N[C@@H](CC(C)C)C(=O)NCC(N)=O)NC(=O)[C@H](CC(N)=O)NC(=O)[C@H](CCC(N)=O)NC1=O` [OXYTOCIN], the Activity in assay [1] came to 4 U/mg.

The compound `N=C(N)NCCC[C@H](NC(=O)[C@@H]1CCCN1C(=O)[C@@H]1CSSC[C@H](N)C(=O)N[C@@H](Cc2ccc(O)cc2)C(=O)N[C@@H](Cc2ccccc2)C(=O)N[C@@H](CCC(N)=O)C(=O)N[C@@H](CC(N)=O)C(=O)N1)C(=O)NCC(N)=O` [VASOPRESSIN] showed an Activity in assay [1] of 323 U/mg.

The record behind these values is ChEMBL document CHEMBL3272107, “Design of potent antagonists of the vasopressor response to arginine-vasopressin” (J Med Chem, 1978).
